Experimental findings from ChEMBL document CHEMBL2429859, “Inhibiting aberrant signal transducer and activator of transcription protein activation with tetrapodal, small molecule Src homology 2 domain binders: promising agents against multiple myeloma” (J Med Chem, 2013) are described below.

The target in assay [1] is T1, Signal transducer and activator of transcription 5A (Homo sapiens) (UniProt P42229).
T1 sequence (whole entry): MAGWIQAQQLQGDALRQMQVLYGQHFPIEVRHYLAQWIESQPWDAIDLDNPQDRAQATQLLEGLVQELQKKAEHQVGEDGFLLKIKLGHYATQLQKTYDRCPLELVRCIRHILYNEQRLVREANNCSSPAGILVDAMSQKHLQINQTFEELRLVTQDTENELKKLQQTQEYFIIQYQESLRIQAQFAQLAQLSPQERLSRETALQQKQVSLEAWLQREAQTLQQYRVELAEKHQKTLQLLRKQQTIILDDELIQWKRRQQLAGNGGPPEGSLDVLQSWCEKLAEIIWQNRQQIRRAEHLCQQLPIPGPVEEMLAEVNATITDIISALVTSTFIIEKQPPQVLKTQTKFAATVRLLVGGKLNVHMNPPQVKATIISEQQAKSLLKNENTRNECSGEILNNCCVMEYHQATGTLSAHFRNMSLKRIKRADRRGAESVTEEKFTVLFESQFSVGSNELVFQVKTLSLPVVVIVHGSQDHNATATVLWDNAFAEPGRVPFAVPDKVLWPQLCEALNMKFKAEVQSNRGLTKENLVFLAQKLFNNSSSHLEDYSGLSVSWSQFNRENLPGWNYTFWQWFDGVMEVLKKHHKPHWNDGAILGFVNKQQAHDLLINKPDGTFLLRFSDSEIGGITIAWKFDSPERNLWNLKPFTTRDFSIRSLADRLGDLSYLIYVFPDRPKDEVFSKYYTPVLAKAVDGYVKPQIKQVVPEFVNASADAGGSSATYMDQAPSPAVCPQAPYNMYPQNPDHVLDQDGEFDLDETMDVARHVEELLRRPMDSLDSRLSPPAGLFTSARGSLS
Nature of the assay: Inhibition of GM-CSF-induced Stat5 phosphorylation in serum-starved human U937 cells at 10 to 20 uM incubated for 4 hrs prior to GM-CSF induction measured after 15 mins by phopsho-flow cytometric analysis. The note with it: U-937. It counts as cell-based. A digest of the protocol: (§1)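 Serum-starved U937 cells were pretreated with compound for 4 h, then stimulated 15 min with IL-6 (Stat3), GM-CSF (Stat5) or IFN (Stat1). Phosphorylation of each STAT was quantified by phospho-flow cytometry.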

Assay [2] deals with RPMI-8226. The experiment in a line: Cytotoxicity against human RPMI8226 cells assessed as inhibition of cell viability after 72 hrs by MTT assay. It counts as functional, cell-based. The method, boiled down: (§2)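 Myeloma lines were seeded at 1-3 x 10^4 cells per well onto compound or vehicle, in triplicate, and cultured 72 h at 37 °C in 5% CO2. Viability was measured colorimetrically by MTT assay relative to DMSO control. EC50 was fitted to a standard dose-response curve where applicable.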

Assay [3] relates to UTMC2. The experiment in a line: Cytotoxicity against human UTMC2 cells assessed as inhibition of cell viability after 72 hrs by MTT assay. It counts as functional, cell-based. A digest of the protocol: as §2
Assay [4] deals with T2, Signal transducer and activator of transcription 3 (Homo sapiens, UniProt P40763). Nature of the assay: Inhibition of Stat3 in human JJN-3 cells assessed as downregulation of c-Myc protein expression after 6 hrs by Western blot analysis. It counts as cell-based. A digest of the protocol: (§3)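 Treated cells were washed in cold PBS and lysed 30 min on ice in Tris-HCl pH 7.4/NaCl/EDTA/1% NP-40 with PMSF, vanadate and protease inhibitors. Lysates were Bradford-normalized, and 10-30 µg protein was run on 7-10% SDS-PAGE and transferred to PVDF. Blots were blocked in 5% BSA/TBST, probed overnight at 4 °C, then with HRP secondary, and detected by ECL.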

Assay [5] addresses T3, Signal transducer and activator of transcription 1-alpha/beta (Homo sapiens) (UniProt P42224).
T3 sequence (whole entry): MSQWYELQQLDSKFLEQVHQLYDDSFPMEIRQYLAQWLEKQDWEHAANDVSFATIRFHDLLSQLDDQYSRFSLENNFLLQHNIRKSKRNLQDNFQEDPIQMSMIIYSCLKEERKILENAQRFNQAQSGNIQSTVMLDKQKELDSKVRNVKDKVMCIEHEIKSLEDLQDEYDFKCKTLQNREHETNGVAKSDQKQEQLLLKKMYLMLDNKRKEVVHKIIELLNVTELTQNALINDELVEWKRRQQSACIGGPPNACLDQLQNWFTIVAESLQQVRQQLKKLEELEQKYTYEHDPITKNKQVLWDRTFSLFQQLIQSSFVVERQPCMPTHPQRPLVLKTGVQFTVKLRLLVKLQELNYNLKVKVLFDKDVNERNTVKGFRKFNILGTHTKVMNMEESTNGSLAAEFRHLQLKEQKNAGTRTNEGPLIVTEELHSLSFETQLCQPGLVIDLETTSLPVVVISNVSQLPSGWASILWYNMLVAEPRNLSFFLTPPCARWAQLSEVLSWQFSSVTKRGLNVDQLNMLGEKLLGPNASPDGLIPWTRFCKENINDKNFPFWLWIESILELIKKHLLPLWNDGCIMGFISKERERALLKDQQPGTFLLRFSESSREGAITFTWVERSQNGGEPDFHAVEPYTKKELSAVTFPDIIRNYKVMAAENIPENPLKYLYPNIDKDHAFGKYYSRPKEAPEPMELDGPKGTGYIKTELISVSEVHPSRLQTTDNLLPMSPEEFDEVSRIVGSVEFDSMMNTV
Nature of the assay: Inhibition of IFNgamma-induced Stat1 phosphorylation in serum-starved human U937 cells at 10 to 20 uM incubated for 4 hrs prior to IFNgamma induction measured after 15 mins by phopsho-flow cytometric analysis. It counts as cell-based. The settings on record: U-937. The method, boiled down: as §1

Assay [6] can be described thus: Cytotoxicity against human MDA468 cells assessed as cell viability after 72 hrs by MTS assay. It counts as functional, cell-based. The settings on record: MDA-MB-468, 72 h. The method, boiled down:
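Cells were seeded at 1-3 x 10^4 per well into wells already holding compound or vehicle, in triplicate. Incubation was 72 h at 37 °C in 5% CO2. Viability was read by MTS colorimetry relative to DMSO control, and EC50 was fitted to a standard dose-response curve where applicable.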

The target in assay [7] is T2, Signal transducer and activator of transcription 3. Nature of the assay: Inhibition of Stat3 in human JJN-3 cells assessed as downregulation of BCL-xL protein expression. It counts as cell-based. The method, boiled down:
as §3

Assay [8] shares this target. The experiment in a line: Inhibition of Stat3 in human JJN-3 cells assessed as downregulation of survivin protein expression. It counts as cell-based. A digest of the protocol: as §3
The target is the same in assay [9]. The experiment in a line: Inhibition of Stat3-mediated luciferase expression in human XG6 cells at 7.5 to 15 uM after 6 hrs relative to control. It counts as cell-based. A digest of the protocol: (§4)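 Myeloma cells stably carried a Stat3-driven firefly luciferase reporter (puromycin-selected) and a CMV-driven Renilla luciferase internal control (hygromycin-selected), each selected for 2 weeks. After drug treatment, dual luciferase activity was read as relative luciferase units, firefly/Renilla.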

Assay [10] relates to JJN-3. The experiment in a line: Cytotoxicity against human JJN-3 cells assessed as inhibition of cell viability after 72 hrs by MTT assay. It counts as functional, cell-based. The method, boiled down:
as §2

The target of assay [11] is T2, Signal transducer and activator of transcription 3. Nature of the assay: Inhibition of Stat3-mediated luciferase expression in human XG6 cells at 15 to 30 uM after 6 hrs relative to control. It counts as cell-based. A digest of the protocol:
as §4

Assay [12] has as its target Tyrosine-protein kinase JAK1 (Homo sapiens) (UniProt P23458). The experiment in a line: Inhibition of JAK1 (unknown origin) assessed as residual activity at 5 uM relative to control. A digest of the protocol:
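Kinase profiling used a KinomeScan at 5 µM across 132 kinases, including 37 with SH2 domains.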

Assay [13] addresses T2, Signal transducer and activator of transcription 3. Nature of the assay: Inhibition of Stat3-mediated luciferase expression in human 8226 cells at 15 to 30 uM after 6 hrs relative to control. It counts as cell-based. A digest of the protocol: as §4

pIC50: −log10 of the molar value. The source made the active and inactive calls. No cut-off for these calls is given here.

T2 sequence (P40763 whole entry): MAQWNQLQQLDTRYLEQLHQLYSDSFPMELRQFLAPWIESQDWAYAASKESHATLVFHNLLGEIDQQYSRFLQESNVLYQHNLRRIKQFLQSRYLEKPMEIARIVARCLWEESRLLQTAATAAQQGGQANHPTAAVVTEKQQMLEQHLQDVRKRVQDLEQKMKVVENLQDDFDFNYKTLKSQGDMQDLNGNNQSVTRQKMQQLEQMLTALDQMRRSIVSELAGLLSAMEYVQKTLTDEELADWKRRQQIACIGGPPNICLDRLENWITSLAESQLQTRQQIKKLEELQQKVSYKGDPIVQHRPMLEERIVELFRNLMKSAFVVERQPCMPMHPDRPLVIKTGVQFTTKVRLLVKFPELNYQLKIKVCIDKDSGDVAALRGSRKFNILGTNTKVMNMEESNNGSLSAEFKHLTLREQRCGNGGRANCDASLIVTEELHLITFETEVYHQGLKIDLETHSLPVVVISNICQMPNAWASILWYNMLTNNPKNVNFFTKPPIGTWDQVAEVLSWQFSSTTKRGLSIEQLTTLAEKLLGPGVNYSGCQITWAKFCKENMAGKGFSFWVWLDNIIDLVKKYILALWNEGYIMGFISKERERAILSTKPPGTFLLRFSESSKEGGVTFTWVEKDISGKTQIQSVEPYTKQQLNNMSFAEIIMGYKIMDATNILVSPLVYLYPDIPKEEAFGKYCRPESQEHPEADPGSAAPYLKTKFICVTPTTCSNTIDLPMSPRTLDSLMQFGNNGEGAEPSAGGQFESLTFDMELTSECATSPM
Tyrosine-protein kinase JAK1 (Homo sapiens), sequence (P23458 whole entry, the tested form may be a part): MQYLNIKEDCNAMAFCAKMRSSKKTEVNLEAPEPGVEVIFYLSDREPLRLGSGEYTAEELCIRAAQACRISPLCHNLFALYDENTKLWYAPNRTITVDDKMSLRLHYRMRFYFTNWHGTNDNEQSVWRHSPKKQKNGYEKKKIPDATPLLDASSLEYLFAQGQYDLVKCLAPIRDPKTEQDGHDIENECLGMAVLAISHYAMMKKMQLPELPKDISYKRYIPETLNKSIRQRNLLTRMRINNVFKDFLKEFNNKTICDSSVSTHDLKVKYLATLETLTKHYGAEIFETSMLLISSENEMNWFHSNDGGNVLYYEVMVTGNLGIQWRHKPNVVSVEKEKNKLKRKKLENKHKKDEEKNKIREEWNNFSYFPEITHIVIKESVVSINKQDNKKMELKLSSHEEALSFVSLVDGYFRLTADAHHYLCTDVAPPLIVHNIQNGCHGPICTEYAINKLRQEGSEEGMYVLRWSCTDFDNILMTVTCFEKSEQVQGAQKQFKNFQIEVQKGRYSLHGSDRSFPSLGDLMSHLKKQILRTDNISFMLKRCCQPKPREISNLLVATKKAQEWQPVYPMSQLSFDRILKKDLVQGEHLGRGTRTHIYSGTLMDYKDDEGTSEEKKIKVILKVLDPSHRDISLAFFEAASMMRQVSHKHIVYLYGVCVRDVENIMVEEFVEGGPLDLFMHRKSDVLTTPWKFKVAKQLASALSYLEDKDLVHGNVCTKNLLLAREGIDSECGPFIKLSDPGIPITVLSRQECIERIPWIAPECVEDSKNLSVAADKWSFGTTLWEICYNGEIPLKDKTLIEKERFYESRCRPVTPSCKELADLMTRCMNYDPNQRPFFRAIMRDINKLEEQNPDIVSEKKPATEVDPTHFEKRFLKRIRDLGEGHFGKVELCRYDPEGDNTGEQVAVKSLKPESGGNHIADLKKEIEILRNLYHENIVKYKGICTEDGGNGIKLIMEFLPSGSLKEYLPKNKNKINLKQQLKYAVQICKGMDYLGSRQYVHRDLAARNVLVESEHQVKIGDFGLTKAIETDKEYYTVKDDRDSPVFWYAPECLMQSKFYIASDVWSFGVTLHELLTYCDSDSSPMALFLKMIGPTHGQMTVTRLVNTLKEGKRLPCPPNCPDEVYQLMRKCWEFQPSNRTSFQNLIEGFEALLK

Take `O=C(O)c1ccc(N(Cc2ccc(C3CCCCC3)cc2)C(=O)CN(Cc2ccccc2C(F)(F)F)S(=O)(=O)c2c(F)c(F)c(F)c(F)c2F)cc1O`: the inhibition entry in assay [1] and in assay [5] was “Active” throughout. In addition, the inhibition entry in assay [2] is “Dose-dependent effect”; in assay [3] it was “Dose-dependent effect”; in [4], “Dose-dependent effect”; in assay [9], 50%; in assay [10], “Dose-dependent effect”. Further, the pIC50 in assay [6] is 5.09. Further, the inhibition entry in assay [7] and in assay [8] was “inactive” in each case.

Take `Cc1ccc(S(=O)(=O)N(CC(=O)N(Cc2ccc(C3CCCCC3)cc2)c2ccc(C(=O)O)c(O)c2)Cc2ccccc2C(F)(F)F)cc1`: the inhibition entry in assay [1] and in assay [5] was “Active” throughout. The inhibition entry in assay [2] is “Dose-dependent effect”; in assay [11], 50%; in assay [3], “Dose-dependent effect”; in assay [4], “Dose-dependent effect”; in assay [10] it was “Dose-dependent effect”; in assay [13] it was 50%. Also, the pIC50 in [6] is 4.96. Also, the inhibition result in assay [7] and in assay [8] was “inactive” each time. Also, the Activity in [12] was 84%.
